# Active and inactive are the calls of the source. The rule behind the calls is not given here.
# Assays:
# [1] = target: T1, Transcriptional regulator MvfR (Pseudomonas aeruginosa PA14) (UniProt A0A072ZLE6); assay: Antagonist activity at PqsR in wild-type Pseudomonas aeruginosa PAO1-L assessed as inhibition of pyocyanin level at 3 times IC50 incubated for 16 hrs by absorbance based assay relative to control; details: filed as antagonist
# T1 sequence (whole entry): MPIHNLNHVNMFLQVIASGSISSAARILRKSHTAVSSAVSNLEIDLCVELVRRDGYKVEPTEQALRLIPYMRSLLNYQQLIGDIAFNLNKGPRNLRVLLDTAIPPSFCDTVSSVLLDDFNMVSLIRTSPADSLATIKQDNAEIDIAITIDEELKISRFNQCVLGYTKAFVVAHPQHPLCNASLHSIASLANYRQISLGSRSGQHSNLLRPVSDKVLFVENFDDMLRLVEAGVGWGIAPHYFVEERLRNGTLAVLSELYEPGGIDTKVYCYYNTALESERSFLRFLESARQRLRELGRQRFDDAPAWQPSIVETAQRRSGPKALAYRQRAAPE
# Pseudomonas aeruginosa [2] = assay: Inhibition of Pseudomonas aeruginosa pqsA-lux complex expressed in Pseudomonas aeruginosa PAO1-L at 10 uM by bioluminescent reporter assay
# Method in brief: (§1)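 Reporter strains PAO1-L and PA14 carrying chromosomal mCTX::PpqsA-lux, grown in LB at 37 °C. Inhibition read as reduced luminescence. Single-point screen at 10 μM from 10 mM DMSO stock; dose–response curves in both strains; mean ± SD, n = 2.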
# Pseudomonas aeruginosa [3] = assay: Inhibition of Pseudomonas aeruginosa pqsA-lux complex expressed in Pseudomonas aeruginosa PA14 at 10 uM by bioluminescent reporter assay; method in brief: as §1
# [4] = Inhibition of Pseudomonas aeruginosa pqsA-lux complex expressed in Pseudomonas aeruginosa PAO1-L by bioluminescent reporter assay; method in brief: as §1
# [5] = Inhibition of Pseudomonas aeruginosa pqsA-lux complex expressed in Pseudomonas aeruginosa PA14 by bioluminescent reporter assay; method in brief: as §1
# [6] = target: T1, Transcriptional regulator MvfR (Pseudomonas aeruginosa PA14); assay: Antagonist activity at PqsR in wild-type Pseudomonas aeruginosa PAO1-L assessed as reduction in HHQ level at 0.2 uM by LCMS/MS analysis; details: filed as antagonist
# [7] = target: T1, Transcriptional regulator MvfR (Pseudomonas aeruginosa PA14); assay: Antagonist activity at PqsR in wild-type Pseudomonas aeruginosa PA14 assessed as reduction in HHQ level at 0.2 uM by LCMS/MS analysis; details: filed as antagonist
# [8] = target: T1, Transcriptional regulator MvfR (Pseudomonas aeruginosa PA14); assay: Antagonist activity at PqsR in Pseudomonas aeruginosa IPCD48 clinical isolate assessed as reduction in HHQ level at 0.2 uM by LCMS/MS analysis; details: filed as antagonist
# [9] = target: T1, Transcriptional regulator MvfR (Pseudomonas aeruginosa PA14); assay: Antagonist activity at PqsR in Pseudomonas aeruginosa LESB58 clinical isolate assessed as reduction in AQ level at 0.2 uM by LCMS/MS analysis; details: filed as antagonist
# [10] = target: T1, Transcriptional regulator MvfR (Pseudomonas aeruginosa PA14); assay: Antagonist activity at PqsR in Pseudomonas aeruginosa IPCD1331 clinical isolate assessed as reduction in HHQ level at 0.2 uM by LCMS/MS analysis
# [11] = target: T1, Transcriptional regulator MvfR (Pseudomonas aeruginosa PA14); assay: Antagonist activity at PqsR in Pseudomonas aeruginosa IPCD1331 clinical isolate assessed as reduction in PQS level at 0.2 uM by LCMS/MS analysis
# [12] = target: T1, Transcriptional regulator MvfR (Pseudomonas aeruginosa PA14); assay: Antagonist activity at PqsR in wild-type Pseudomonas aeruginosa PAO1-L assessed as reduction in PQS level at 0.2 uM by LCMS/MS analysis; details: filed as antagonist
# [13] = target: T1, Transcriptional regulator MvfR (Pseudomonas aeruginosa PA14); assay: Antagonist activity at PqsR in wild-type Pseudomonas aeruginosa PA14 assessed as reduction in PQS level at 0.2 uM by LCMS/MS analysis; details: filed as antagonist
# [14] = target: T1, Transcriptional regulator MvfR (Pseudomonas aeruginosa PA14); assay: Antagonist activity at PqsR in Pseudomonas aeruginosa IPCD48 clinical isolate assessed as reduction in PQS level at 0.2 uM by LCMS/MS analysis; details: filed as antagonist
# [15] = target: T1, Transcriptional regulator MvfR (Pseudomonas aeruginosa PA14); assay: Antagonist activity at PqsR in wild-type Pseudomonas aeruginosa PAO1-L assessed as reduction in HQNO level at 0.2 uM by LCMS/MS analysis relative to control; design: scale not given: the % may be the effect or the level left
# [16] = target: T1, Transcriptional regulator MvfR (Pseudomonas aeruginosa PA14); assay: Antagonist activity at PqsR in wild-type Pseudomonas aeruginosa PA14 assessed as reduction in HQNO level at 0.2 uM by LCMS/MS analysis relative to control; design: scale not given: the % may be the effect or the level left
# [17] = target: T1, Transcriptional regulator MvfR (Pseudomonas aeruginosa PA14); assay: Antagonist activity at PqsR in Pseudomonas aeruginosa IPCD1350 clinical isolate assessed as reduction in HQNO level at 0.2 uM by LCMS/MS analysis relative to control; design: scale not given: the % may be the effect or the level left
# [18] = target: T1, Transcriptional regulator MvfR (Pseudomonas aeruginosa PA14); assay: Antagonist activity at PqsR in Pseudomonas aeruginosa LESB58 clinical isolate assessed as reduction in HQNO level at 0.2 uM by LCMS/MS analysis relative to control; design: scale not given: the % may be the effect or the level left
# [19] = target: T1, Transcriptional regulator MvfR (Pseudomonas aeruginosa PA14); assay: Antagonist activity at PqsR in Pseudomonas aeruginosa IPCD1331 clinical isolate assessed as reduction in HQNO level at 0.2 uM by LCMS/MS analysis relative to control; design: scale not given: the % may be the effect or the level left
# [20] = target: T1, Transcriptional regulator MvfR (Pseudomonas aeruginosa PA14); assay: Antagonist activity at PqsR in Pseudomonas aeruginosa IPCD48 clinical isolate assessed as reduction in HQNO level at 0.2 uM by LCMS/MS analysis relative to control; design: scale not given: the % may be the effect or the level left
# [21] = target: T1, Transcriptional regulator MvfR (Pseudomonas aeruginosa PA14); assay: Antagonist activity at PqsR in Pseudomonas aeruginosa IPCD1451 clinical isolate assessed as reduction in HQNO level at 0.2 uM by LCMS/MS analysis
# [22] = target: T1, Transcriptional regulator MvfR (Pseudomonas aeruginosa PA14); assay: Antagonist activity at PqsR in wild-type Pseudomonas aeruginosa PAO1-L assessed as inhibition of pyocyanin level at 200 nM incubated for 16 hrs by absorbance based assay; details: filed as antagonist
# [23] = target: T1, Transcriptional regulator MvfR (Pseudomonas aeruginosa PA14); assay: Antagonist activity at PqsR in wild-type Pseudomonas aeruginosa PA14 assessed as inhibition of pyocyanin level at 200 nM incubated for 16 hrs by absorbance based assay; details: filed as antagonist
# [24] = target: T1, Transcriptional regulator MvfR (Pseudomonas aeruginosa PA14); assay: Antagonist activity at PqsR in Pseudomonas aeruginosa IPCD1451 clinical isolate assessed as inhibition of pyocyanin level at 200 nM incubated for 16 hrs by absorbance based assay
# [25] = target: T1, Transcriptional regulator MvfR (Pseudomonas aeruginosa PA14); assay: Antagonist activity at PqsR in Pseudomonas aeruginosa IPCD1350 clinical isolate assessed as inhibition of pyocyanin level at 200 nM incubated for 16 hrs by absorbance based assay; details: filed as antagonist
# [26] = target: T1, Transcriptional regulator MvfR (Pseudomonas aeruginosa PA14); assay: Antagonist activity at PqsR in Pseudomonas aeruginosa LESB58 clinical isolate assessed as inhibition of pyocyanin level at 200 nM incubated for 16 hrs by absorbance based assay; details: filed as antagonist
# [27] = target: T1, Transcriptional regulator MvfR (Pseudomonas aeruginosa PA14); assay: Antagonist activity at PqsR in Pseudomonas aeruginosa IPCD1331 clinical isolate assessed as inhibition of pyocyanin level at 200 nM incubated for 16 hrs by absorbance based assay; details: filed as antagonist
# [28] = target: T1, Transcriptional regulator MvfR (Pseudomonas aeruginosa PA14); assay: Antagonist activity at PqsR in Pseudomonas aeruginosa IPCD48 clinical isolate assessed as inhibition of pyocyanin level at 200 nM incubated for 16 hrs by absorbance based assay; details: filed as antagonist
# Pseudomonas aeruginosa [29] = assay: Inhibition of biofilm formation in Pseudomonas aeruginosa PAO1-L at 10 uM incubated for 6 to 24 hrs by SYTO9/PI staining based confocal laser scanning microscopy; format: functional, organism-based; details: time 6-24 hrs
# Method in brief: (§2)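 PAO1-L biofilms grown on glass coverslips in a rolling bioreactor (20 rpm) in FAB 10 mM glucose, inoculated at OD600 0.01, 30 °C for 24 h with 10 μM compound from the start. Then PBS wash and 6 or 24 h in fresh medium with 60 μg/mL ciprofloxacin, 20 μM compound, or both. LIVE/DEAD BacLight staining, CLSM; live/dead ratios against untreated.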
# Pseudomonas aeruginosa [30] = assay: Potentiation of Ciprofloxacin-induced antibiofilm activity in Pseudomonas aeruginosa PAO1-L at 10 uM incubated for 6 to 24 hrs by SYTO9/PI staining based confocal laser scanning microscopy; format: functional, organism-based; details: time 6-24 hrs; method in brief: as §2
# Pseudomonas aeruginosa [31] = assay: Inhibition of biofilm formation in GFP-labeled Pseudomonas aeruginosa PAO1-L at 1 uM incubated for 16 hrs by PI staining based confocal laser scanning microscopy; format: functional, organism-based
# Method in brief: (§3)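 GFP-tagged strain (pMMG) grown in RPMI-1640 with 20 mM glucose and 2 μM FeCl3. Seeded at OD600 0.01 on glass coverslips, static 1.5 h at 37 °C. Compound added at 1 μM, then shaken at 60 rpm and 37 °C for 16 h. Tobramycin 100 μg/mL plus propidium iodide 2 μM for a further 2 or 6 h. CLSM, 5 random z-stacks per coverslip.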
# Pseudomonas aeruginosa [32] = assay: Potentiation of Tobramycin-induced antibiofilm activity in Pseudomonas aeruginosa PAO1-L at 1 uM preincubated for 16 hrs followed by tobramycin addition measured for 2 to 6 hrs by PI staining based confocal laser scanning microscopy; format: functional, organism-based; details: time 18-22 hrs; method in brief: as §3
# A549 = assay: Cytotoxicity against human A549 cells assessed as cell viability upto 100 uM incubated for 24 hrs by resazurin reduction assay; format: toxicity, cell-based; details: a549, 24 h
# Method in brief: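 A549 cells in DMEM with 10% FBS and 1% PSN, seeded at 1 × 10^4 cells/well. Compound at 1, 50 and 100 μM in sextuplicate, 24 h at 37 °C and 5% CO2. Vehicle control 1% DMSO; positive control 100 μM K2Cr2O7. Alamar blue added for 4–6 h, fluorescence read at ex 510/em 590 nm, normalized to DMSO.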
smiles,measurement,setting,value
N#CCc1ccc(OCC(O)CNc2nc3ccc(Cl)cc3n2CCO)cc1 (stereo not given),inhibition,[1],> 50%
N#CCc1ccc(OCC(O)CNc2nc3ccc(Cl)cc3o2)cc1 (stereo not given),inhibition,Pseudomonas aeruginosa [2],inactive
same,inhibition,Pseudomonas aeruginosa [3],inactive
Cn1c(NCC(O)COc2ccc(CC#N)cc2)nc2cc(Cl)c(Cl)cc21 (stereo not given),IC50,[4],Not Active
same,IC50,[5],Not Active
CCn1c(NCC(O)COc2ccc(CC#N)cc2)nc2ccc(Cl)cc21 (stereo not given),inhibition,[1],> 50%
N#CCc1ccc(OCC(O)CNc2nc3ccc(Cl)cc3n2C2CC2)cc1 (stereo not given),inhibition,[1],> 50%
Cn1c(NCC(O)COc2ccc(CC#N)cc2)nc2ccc(C(F)(F)F)cc21 (stereo not given),IC50,[4]; read-out: IC50,1500 nM
same,IC50,[5],Not Active
CC(C)n1c(NCC(O)COc2ccc(CC#N)c(F)c2)nc2ccc(Cl)cc21 (stereo not given),inhibition,[1],> 50%
N#CCc1ccc(OCC(O)CNc2nc3ccc(Cl)cc3s2)cc1 (stereo not given),inhibition,Pseudomonas aeruginosa [2],inactive
same,inhibition,Pseudomonas aeruginosa [3],inactive
N#CCc1ccc(OCC(O)CNc2nc3ccc(Cl)cc3n2C2CCC2)cc1 (stereo not given),inhibition,[1],> 50%
Cn1c(NCC(O)COc2ccc(CC#N)cc2)nc2cc(Cl)ccc21 (stereo not given),IC50,[4],Not Active
same,IC50,[5],Not Active
CN(C)CCn1c(NCC(O)COc2ccc(CC#N)cc2)nc2ccc(Cl)cc21 (stereo not given),IC50,[4],Not Active
same,IC50,[5],Not Active
N#CCc1ccc(OCC(O)CNc2nc3ccc(Cl)cc3n2CCOCc2ccccc2)cc1 (stereo not given),IC50,[5],Not Active
CC(C)n1c(NCC(O)COc2ccc(CC#N)cc2)nc2ccc(Cl)cc21 (stereo not given),Activity,[6],Active
same,Activity,[7],Active
same,Activity,[8],Active
same,Activity,[9],Active
same,Activity,[10],inactive
same,Activity,[11],inactive
same,Activity,[12],Active
same,Activity,[13],Active
same,Activity,[14],Active
same,Activity,[15],20%
same,Activity,[16],20%
same,Activity,[17],20%
same,Activity,[18],20%
same,Activity,[19],20%
same,Activity,[20],20%
same,Activity,[21],inactive
same,inhibition,[22],Active
same,inhibition,[23],Active
same,inhibition,[24],inactive
same,inhibition,[25],Active
same,inhibition,[26],Active
same,inhibition,[27],Active
same,inhibition,[28],Active
same,inhibition,Pseudomonas aeruginosa [29],inactive
same,Activity,Pseudomonas aeruginosa [30],Active
same,inhibition,Pseudomonas aeruginosa [31],inactive
same,Activity,Pseudomonas aeruginosa [32],Active
same,Activity,A549,Non-Toxic
Cn1c(SCC(O)COc2ccc(CC#N)cc2)nc2ccc(Cl)cc21 (stereo not given),inhibition,Pseudomonas aeruginosa [2],inactive
same,inhibition,Pseudomonas aeruginosa [3],inactive
CC(C)n1c(NCC(O)COc2ccc(CC#N)cc2F)nc2ccc(Cl)cc21 (stereo not given),inhibition,[1],> 50%
same,Activity,A549,Non-Toxic
COCCn1c(NCC(O)COc2ccc(CC#N)cc2)nc2ccc(Cl)cc21 (stereo not given),inhibition,[1],> 50%
CC(C)n1c(NCC(N)COc2ccc(CC#N)cc2)nc2ccc(Cl)cc21 (stereo not given),IC50,[5],Not Active
Cn1c(NCC(O)COc2ccc(CC#N)cc2)nc2ccc(Cl)cc21 (stereo not given),inhibition,[1],> 50%
CN1CCC(n2c(NCC(O)COc3ccc(CC#N)cc3)nc3ccc(Cl)cc32)CC1 (stereo not given),IC50,[4],Not Active
same,IC50,[5],Not Active
